# In ChEMBL document CHEMBL4261629 (Bioorg Med Chem, 2018):
# Calls of active or inactive are those of the source. No cut-off for these calls is given here.
# Legend:
# [1] = target: T1, Protein deacetylase HDAC6 (Homo sapiens, UniProt Q9UBN7); assay: Inhibition of recombinant human HDAC6 using fluorogenic HDAC substrate preincubated for 15 mins followed by substrate addition and measured after 30 mins by fluorescence analysis
# T1 sequence (Q9UBN7 whole entry): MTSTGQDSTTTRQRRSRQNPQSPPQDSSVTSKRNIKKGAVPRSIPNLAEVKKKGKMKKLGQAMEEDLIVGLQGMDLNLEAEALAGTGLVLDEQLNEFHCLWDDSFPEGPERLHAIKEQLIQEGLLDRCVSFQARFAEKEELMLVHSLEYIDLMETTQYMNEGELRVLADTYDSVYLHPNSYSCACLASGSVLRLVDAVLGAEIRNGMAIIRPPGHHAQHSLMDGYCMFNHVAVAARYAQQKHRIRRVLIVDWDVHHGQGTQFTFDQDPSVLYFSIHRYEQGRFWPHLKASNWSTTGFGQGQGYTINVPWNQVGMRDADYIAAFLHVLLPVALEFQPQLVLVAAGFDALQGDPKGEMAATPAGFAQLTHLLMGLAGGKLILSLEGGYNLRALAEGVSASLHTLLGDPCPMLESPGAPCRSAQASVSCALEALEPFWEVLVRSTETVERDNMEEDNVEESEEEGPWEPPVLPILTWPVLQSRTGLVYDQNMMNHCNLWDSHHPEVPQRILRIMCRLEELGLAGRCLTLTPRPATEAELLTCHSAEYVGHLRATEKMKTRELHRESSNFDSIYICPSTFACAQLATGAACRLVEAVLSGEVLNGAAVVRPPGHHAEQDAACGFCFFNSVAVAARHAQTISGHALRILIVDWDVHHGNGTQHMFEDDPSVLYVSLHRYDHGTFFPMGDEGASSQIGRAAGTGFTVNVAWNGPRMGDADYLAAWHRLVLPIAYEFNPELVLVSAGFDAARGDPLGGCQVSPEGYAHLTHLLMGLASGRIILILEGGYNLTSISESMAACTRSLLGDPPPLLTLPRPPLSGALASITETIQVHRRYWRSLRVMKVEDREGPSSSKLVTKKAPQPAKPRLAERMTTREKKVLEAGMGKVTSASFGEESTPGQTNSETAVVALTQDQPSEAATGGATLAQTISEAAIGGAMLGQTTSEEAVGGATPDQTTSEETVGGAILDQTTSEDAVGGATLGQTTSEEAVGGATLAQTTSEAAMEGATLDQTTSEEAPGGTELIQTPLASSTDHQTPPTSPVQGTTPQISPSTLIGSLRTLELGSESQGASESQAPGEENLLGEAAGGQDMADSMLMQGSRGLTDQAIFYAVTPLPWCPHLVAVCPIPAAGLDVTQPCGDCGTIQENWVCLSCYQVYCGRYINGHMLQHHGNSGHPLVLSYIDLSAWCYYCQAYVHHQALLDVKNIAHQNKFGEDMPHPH
# Histone deacetylase 3 = Histone deacetylase 3 (Homo sapiens, UniProt O15379); assay: Inhibition of recombinant human HDAC3 using fluorogenic HDAC substrate after 30 mins by fluorescence analysis
# [2] = Antioxidant activity assessed as H2O2 radical scavenging at 10 uM up to 200 mins; format: functional
# Summary of the method: (§1)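 Kinetic peroxide scavenging by GSH at 25 °C in 100 mM phosphate buffer, pH 7.5. Final conditions: EDTA 1 mM, GSH 0.25 mM, NADPH 0.50 mM, glutathione reductase 1.3 unit·mL-1, peroxide 0.20 mM (H2O2, t-BuOOH or Cum-OOH), catalyst 10 μM. Scavenging was followed over time, and maximal scavenging was derived. Mean ± SE, three independent experiments.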
# [3] = Antioxidant activity assessed as tert-butyl hydroperoxide radical scavenging at 10 uM up to 200 mins; format: functional; summary of the method: as §1
# [4] = Antioxidant activity assessed as cumene hydroperoxide radical scavenging at 10 uM up to 200 mins; format: functional; summary of the method: as §1
# PC-12 [5] = assay: Cytotoxicity against rat PC12 cells at 20 uM after 24 hrs by MTT assay; format: cell-based; settings: pc-12, 24 h
# PC-12 [6] = assay: Neuroprotective activity against H2O2-induced toxicity in rat PC12 cells assessed as cell viability at 10 uM pretreated for 24 hrs followed by H2O2 challenge and measured after 12 hrs by MTT assay relative to control; format: functional, cell-based
# Summary of the method: (§2)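 Medium was replaced with fresh medium containing H2O2 (400 μM) or 6-OHDA (200 μM), and incubation continued 12 h. Viability was read by MTT assay. Mean ± SD, three independent experiments.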
# PC-12 [7] = assay: Neuroprotective activity against 6-OHDA-induced toxicity in rat PC12 cells assessed as increase in cell viability at 5 uM pretreated for 24 hrs followed by 6-OHDA challenge and measured after 12 hrs by MTT assay; format: functional, cell-based; summary of the method: as §2
# PC-12 [8] = assay: Neuroprotective activity against 6-OHDA-induced toxicity in rat PC12 cells assessed as increase in cell viability at 10 uM pretreated for 24 hrs followed by 6-OHDA challenge and measured after 12 hrs by MTT assay; format: functional, cell-based; summary of the method: as §2
# PC-12 [9] = assay: Neuroprotective activity against H2O2-induced toxicity in rat PC12 cells assessed as cell viability at 5 to 10 uM pretreated for 24 hrs followed by H2O2 challenge and measured after 12 hrs coincubated with tubastatin A by MTT assay relative to control; format: functional; summary of the method: as §2
# PC-12 [10] = assay: Cytoprotective activity against H2O2-induced damage in rat PC12 cells assessed as decrease in ROS accumulation preincubated for 24 hrs followed by H2O2 challenge measured after 12 hrs by DCFH-DA dye-based fluorescence analysis; format: functional, cell-based
# Summary of the method: (§3)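 Intracellular ROS was detected by DCFH-DA staining, which esterases deacetylate and ROS oxidise to fluorescent dichlorofluorescein. Fluorescence was quantified on a microplate reader.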
# PC-12 [11] = assay: Cytoprotective activity against H2O2-induced damage in rat PC12 cells assessed as decrease in ROS accumulation preincubated for 24 hrs followed by H2O2 challenge measured after 12 hrs by DCFH-DA dye-based inverted fluorescence microscopic analysis; format: functional, cell-based
# Summary of the method: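 PC12 cells were pretreated with compound (5 or 10 µM), then challenged with H2O2 and stained with DCFH-DA to show ROS. Fluorescence images were taken by inverted fluorescence microscopy.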
# PC-12 [12] = assay: Neuroprotective activity against 6-OHDA-induced toxicity in rat PC12 cells assessed as increase in cell viability at 5 to 10 uM pretreated for 24 hrs followed by 6-OHDA challenge and measured after 12 hrs coincubated with tubastatin A by MTT assay; format: functional, cell-based; summary of the method: as §2
# PC-12 [13] = assay: Antioxidant activity against H2O2-induced oxidative stress in rat PC12 cells assessed as decrease in ROS accumulation at 5 uM preincubated for 24 hrs followed by H2O2 challenge and measured after 12 hrs coincubated with tubastatin A by DCFH-DA dye-based fluorescence analysis; format: functional, cell-based; summary of the method: as §3
# PC-12 [14] = assay: Antioxidant activity against H2O2-induced oxidative stress in rat PC12 cells assessed as decrease in ROS accumulation at 5 uM preincubated for 24 hrs followed by H2O2 challenge and measured after 12 hrs by DCFH-DA dye-based fluorescence analysis; format: functional, cell-based; summary of the method: as §3
# PC-12 [15] = assay: Antioxidant activity against H2O2-induced oxidative stress in rat PC12 cells assessed as decrease in ROS accumulation preincubated for 24 hrs followed by H2O2 challenge and measured after 12 hrs coincubated with tubastatin A by DCFH-DA dye-based fluorescence analysis; format: functional, cell-based; summary of the method: as §3
# PC-12 [16] = assay: Cytotoxicity against rat PC12 cells at 20 uM in presence of tubastantin A after 24 hrs by MTT assay; format: cell-based; settings: pc-12, 24 h
# Sequence of Histone deacetylase 3 (O15379 whole entry): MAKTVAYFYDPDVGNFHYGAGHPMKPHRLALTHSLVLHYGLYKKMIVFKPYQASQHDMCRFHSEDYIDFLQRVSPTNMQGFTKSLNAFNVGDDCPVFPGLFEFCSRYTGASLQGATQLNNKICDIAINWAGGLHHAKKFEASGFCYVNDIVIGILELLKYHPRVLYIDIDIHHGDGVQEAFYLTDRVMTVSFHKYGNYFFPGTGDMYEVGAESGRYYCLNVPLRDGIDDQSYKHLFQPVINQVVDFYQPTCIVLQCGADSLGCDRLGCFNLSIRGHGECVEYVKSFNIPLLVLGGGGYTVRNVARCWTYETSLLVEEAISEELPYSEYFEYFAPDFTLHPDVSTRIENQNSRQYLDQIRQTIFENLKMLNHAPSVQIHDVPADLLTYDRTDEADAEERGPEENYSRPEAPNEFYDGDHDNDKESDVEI
smiles,measurement,setting,value
CC(c1ccc(C(=O)NO)cc1)n1[se]c2ccccc2c1=O (racemic),IC50,[1],863 nM
O=C(CCCCCCn1[se]c2ccccc2c1=O)NO,IC50,[1],19 nM
same,IC50,Histone deacetylase 3,164 nM
same,Activity,[2],41%
same,Activity,[3],41%
same,Activity,[4],25%
O=C(NO)c1cnc(N2CCC(Cn3[se]c4ccccc4c3=O)CC2)nc1,IC50,[1],444 nM
O=C(CCCCCOc1ccc(-n2[se]c3ccccc3c2=O)cc1)NO,IC50,[1],508 nM
O=C(/C=C/c1ccc(-n2[se]c3ccccc3c2=O)cc1)NO,IC50,[1],679 nM
O=C(CCCCCCOc1ccc(-n2[se]c3ccccc3c2=O)cc1)NO,IC50,[1],181 nM
O=C(CCc1ccc(-n2[se]c3ccccc3c2=O)cc1)NO,IC50,[1],1140 nM
O=c1c2ccccc2[se]n1-c1ccccc1 [EBSELEN],IC50,[1],11500 nM
same,Activity,[2],51%
same,Activity,[3],71%
same,Activity,[4],29%
same,Activity,PC-12 [5],Non-Toxic
same,Activity,PC-12 [6],Active
same,Activity,PC-12 [7],Active
same,Activity,PC-12 [8],Active
same,Activity,PC-12 [9],90%
same,Activity,PC-12 [10],Active
same,Activity,PC-12 [11],Active
same,Activity,PC-12 [12],Active
same,Activity,PC-12 [13],Active
same,Activity,PC-12 [14],Active
same,Activity,PC-12 [15],Active
same,Activity,PC-12 [16],Non-Toxic
O=C(NO)c1cnc(N2CCC(n3[se]c4ccccc4c3=O)CC2)nc1,IC50,[1],968 nM
